# Laboratory results as given in the M2OR odorant receptor database.
# Biological target: T1, UniProt Q920P2
# T1 sequence (whole entry): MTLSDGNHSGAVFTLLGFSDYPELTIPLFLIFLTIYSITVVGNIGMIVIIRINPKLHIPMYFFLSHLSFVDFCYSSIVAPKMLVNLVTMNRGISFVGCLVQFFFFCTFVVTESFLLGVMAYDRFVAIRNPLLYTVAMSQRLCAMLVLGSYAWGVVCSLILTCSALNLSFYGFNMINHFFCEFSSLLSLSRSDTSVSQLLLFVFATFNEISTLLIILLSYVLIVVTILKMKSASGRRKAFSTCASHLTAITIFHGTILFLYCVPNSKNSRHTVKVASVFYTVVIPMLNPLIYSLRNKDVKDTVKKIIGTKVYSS
# Conditions: stereoisomer not certain
# How it was run: (§1)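 Each receptor–molecule pair is labelled responsive or non-responsive (inactive) according to whether the original authors judged the measured signal statistically different from baseline. The data were taken from the main text and supplementary material of published papers and checked for typos and inconsistencies. Assay methods differed by source, with transient luciferase assays in mammalian cell lines being common.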
# 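Note: active if original authors judged signal statistically different from baseline.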
row,SMILES,odorant receptor agonist call
1,COc1cc(C(=O)O)ccc1O,inactive
2,COc1cc(C=O)cc(OC)c1O,inactive
3,c1ccccc1,inactive
4,CC(C)=CCCC(C)=CCO,inactive
5,CC(C=O)Cc1ccc(C(C)(C)C)cc1 (stereo not drawn),inactive

# Biological target: T2, UniProt Q924H8
# T2 sequence (whole entry): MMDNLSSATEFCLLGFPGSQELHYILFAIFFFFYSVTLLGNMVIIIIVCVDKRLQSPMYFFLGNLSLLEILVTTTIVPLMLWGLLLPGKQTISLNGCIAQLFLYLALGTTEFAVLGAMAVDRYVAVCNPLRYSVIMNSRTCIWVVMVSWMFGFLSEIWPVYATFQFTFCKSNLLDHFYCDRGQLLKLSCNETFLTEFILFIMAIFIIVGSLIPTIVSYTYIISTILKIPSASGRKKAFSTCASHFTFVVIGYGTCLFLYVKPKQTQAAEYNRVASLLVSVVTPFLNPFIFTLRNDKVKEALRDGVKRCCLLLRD
# Conditions: stereoisomer not certain
# How it was run: as §1
row,SMILES,odorant receptor agonist call
1,O=C(OCc1ccccc1)c1ccccc1O,inactive
2,COc1nccnc1C,inactive
3,CCN(CC)CC,inactive
4,CCCCCCC(=O)OCCCC,inactive
5,CCC=CCCCCC=O,inactive
6,COc1nccnc1C(C)C,inactive
7,CCCCCOC(=O)CCC,inactive
8,c1ccc2ncccc2c1,inactive
9,CCCO,inactive
10,COc1cc(C(=O)O)ccc1O,inactive
11,CCc1nccnc1CC,inactive
12,C=CC(=C)CCC=C(C)CCC=C(C)C,inactive
13,c1ccccc1,inactive
14,CCOC(=O)CC(C)C,inactive
15,CCCCCCCCCC=CC=O,inactive
16,CCSCC,inactive
17,CCCCCCCOC(=O)C(C)C,inactive

row,SMILES,odorant receptor agonist call
1,CCCCCCC(C)O (stereo not drawn),inactive
2,C=C(C)C1CCC(C)C(O)C1 (stereo not drawn),inactive
3,CC(C)CS,inactive
4,CC(C)=CCCC(C)=CCOC(=O)C(C)C,inactive
5,CCCCCCCCC=CC=O,inactive
6,OCC=Cc1ccccc1,inactive
7,CCCCCC(=Cc1ccccc1)C(OC)OC,inactive
8,CC=Cc1ccc(OC)cc1,inactive
9,CNc1ccccc1C(=O)OC,inactive
10,CC(C)CCN,inactive
11,Cc1c(C)c(C)c(C=O)c(C)c1C,inactive
12,CCSSCC,inactive
13,CC=CC(=O)C1=C(C)CCCC1(C)C,inactive
14,Cc1occc1SSc1ccoc1C,inactive
15,CC(C)=CCCC(C)=CCO,inactive
16,CSSSC,inactive
17,CC=C(C)C=O,inactive

# Biological target: T3, UniProt Q9EPN9
# T3 sequence (whole entry): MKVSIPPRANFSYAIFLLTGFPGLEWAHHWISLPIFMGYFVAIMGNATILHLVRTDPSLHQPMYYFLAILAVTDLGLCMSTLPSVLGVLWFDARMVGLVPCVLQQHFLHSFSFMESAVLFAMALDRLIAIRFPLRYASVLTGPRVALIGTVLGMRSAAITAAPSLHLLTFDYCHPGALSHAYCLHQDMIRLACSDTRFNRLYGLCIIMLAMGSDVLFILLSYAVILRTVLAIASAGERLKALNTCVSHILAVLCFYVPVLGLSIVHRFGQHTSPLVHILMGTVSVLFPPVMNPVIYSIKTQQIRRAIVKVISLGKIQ
# Conditions: stereoisomer not certain
# How it was run: as §1
row,SMILES,odorant receptor agonist call
1,COc1cc(C(=O)O)ccc1O,inactive
2,c1ccccc1,inactive
3,CC(C)=CCCC(C)=CCO,inactive

# Biological target: UniProt Q9R0K2
# Conditions: stereoisomer not certain
# How it was run: as §1
# Chain of UniProt Q9R0K2 (Q9R0K2 as listed by the source): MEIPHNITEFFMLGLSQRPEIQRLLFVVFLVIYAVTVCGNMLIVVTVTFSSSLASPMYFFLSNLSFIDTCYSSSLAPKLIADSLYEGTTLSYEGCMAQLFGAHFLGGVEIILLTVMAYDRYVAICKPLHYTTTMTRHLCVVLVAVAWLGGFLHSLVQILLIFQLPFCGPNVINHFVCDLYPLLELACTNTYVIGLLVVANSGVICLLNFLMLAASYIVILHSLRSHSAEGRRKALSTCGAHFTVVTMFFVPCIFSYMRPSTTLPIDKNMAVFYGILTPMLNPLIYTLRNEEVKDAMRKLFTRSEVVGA
row,SMILES,odorant receptor agonist call
1,COc1cc(C(=O)O)ccc1O,inactive
2,c1ccccc1,inactive
3,CC(C)=CCCC(C)=CCO,active

# Biological target: T4, UniProt Q9WU86
# T4 sequence (whole entry): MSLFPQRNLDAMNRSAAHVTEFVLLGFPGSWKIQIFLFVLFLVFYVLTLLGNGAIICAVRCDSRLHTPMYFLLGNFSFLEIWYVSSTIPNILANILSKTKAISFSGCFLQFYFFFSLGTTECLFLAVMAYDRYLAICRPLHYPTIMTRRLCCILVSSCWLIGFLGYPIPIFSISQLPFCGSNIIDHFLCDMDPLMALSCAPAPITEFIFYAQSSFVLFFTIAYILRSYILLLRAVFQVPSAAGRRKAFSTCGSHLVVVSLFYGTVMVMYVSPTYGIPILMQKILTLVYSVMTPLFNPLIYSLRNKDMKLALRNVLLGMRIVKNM
# Conditions: stereoisomer not certain
# How it was run: as §1
row,SMILES,odorant receptor agonist call
1,COc1cc(C(=O)O)ccc1O,inactive
2,c1ccccc1,inactive
3,CC(C)=CCCC(C)=CCO,inactive
